Data: ChEMBL document CHEMBL5724801, “EUbOPEN Chemogenomics Library - Multiplex” (2024)
“And” between values parts separate entries of the source, which are not always exact repeats. Identical values can stand only once.

System: HEK-293T
Test: Multiplex assay against HEK293T
Format: toxicity, cell-based
Details: human
Method in brief: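 At seeding, live cells were stained with Hoechst33342, BioTracker Green Microtubule Cytoskeleton Dye, MitoTracker Red and Annexin V Alexa Fluor 680. After compound addition they were imaged on a CQ1 microscope at 37°C and 5% CO2, and CellPathfinder machine-learning gating sorted them into Hoechst high-intensity objects or normal cells, with normal cells further split into healthy, pyknosed or fragmented nuclei and pyknosed cells into mitotic or apoptotic. Tubulin, mitochondrial-mass and membrane-permeability phenotypes are given as per cents of cells with healthy nuclei.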

[1] = 12 h, 1 µM, compound concentration 1 uM
[2] = 12 h, 10 µM, compound concentration 10 uM
[3] = 24 h, 1 µM, compound concentration 1 uM
[4] = 24 h, 10 µM, compound concentration 10 uM
[5] = 48 h, 1 µM, compound concentration 1 uM
[6] = 48 h, 10 µM, compound concentration 10 uM

Cc1c(Cc2ccc3ccccc3n2)c2cc(F)ccc2n1CC(=O)O [TIMAPIPRANT]
Population Apoptotic (%) [1]: 42%
Population Fragmented Nuclei (%) [1]: 7% and 6%
Population Healthy Nuclei (%) [1]: 80%
Population Hoechst High Intensity Objects (%) [1]: 10% and 7%
Population Membrane Permeable-Phenotype (%) [1]: 0%
Population Mitochondria Different-Phenotype (%) [1]: 36% and 55%
Population Mitotic Cells (%) [1]: 57%
Population Normal (%) [1]: 89% and 92%
Population Pyknosed Nuclei (%) [1]: 11% and 12%
Population Tubulin-Different-Phenotype (%) [1]: 20% and 16%
Total Cell Count [1]: 394 and 280
Population Apoptotic (%) [2]: 32% and 33%
Population Fragmented Nuclei (%) [2]: 7% and 6%
Population Healthy Nuclei (%) [2]: 78%
Population Hoechst High Intensity Objects (%) [2]: 6% and 5%
Population Membrane Permeable-Phenotype (%) [2]: 0%
Population Mitochondria Different-Phenotype (%) [2]: 55% and 63%
Population Mitotic Cells (%) [2]: 67% and 66%
Population Normal (%) [2]: 93% and 94%
Population Pyknosed Nuclei (%) [2]: 14% and 15%
Population Tubulin-Different-Phenotype (%) [2]: 38% and 28%
Total Cell Count [2]: 434 and 354
Population Apoptotic (%) [3]: 31% and 53%
Population Fragmented Nuclei (%) [3]: 10% and 7%
Population Healthy Nuclei (%) [3]: 81% and 83%
Population Hoechst High Intensity Objects (%) [3]: 4% and 5%
Population Membrane Permeable-Phenotype (%) [3]: 1% and 0%
Population Mitochondria Different-Phenotype (%) [3]: 20% and 38%
Population Mitotic Cells (%) [3]: 68% and 46%
Population Normal (%) [3]: 95% and 94%
Population Pyknosed Nuclei (%) [3]: 8%
Population Tubulin-Different-Phenotype (%) [3]: 15%
Total Cell Count [3]: 516 and 381
Population Apoptotic (%) [4]: 32% and 37%
Population Fragmented Nuclei (%) [4]: 7% and 12%
Population Healthy Nuclei (%) [4]: 78% and 77%
Population Hoechst High Intensity Objects (%) [4]: 4% and 5%
Population Membrane Permeable-Phenotype (%) [4]: 0%
Population Mitochondria Different-Phenotype (%) [4]: 31% and 44%
Population Mitotic Cells (%) [4]: 67% and 62%
Population Normal (%) [4]: 95% and 94%
Population Pyknosed Nuclei (%) [4]: 13% and 10%
Population Tubulin-Different-Phenotype (%) [4]: 28% and 20%
Total Cell Count [4]: 560 and 475
Population Apoptotic (%) [5]: 26% and 17%
Population Fragmented Nuclei (%) [5]: 13% and 15%
Population Healthy Nuclei (%) [5]: 78% and 76%
Population Hoechst High Intensity Objects (%) [5]: 2% and 3%
Population Membrane Permeable-Phenotype (%) [5]: 1% and 0%
Population Mitochondria Different-Phenotype (%) [5]: 9% and 25%
Population Mitotic Cells (%) [5]: 73% and 82%
Population Normal (%) [5]: 97% and 96%
Population Pyknosed Nuclei (%) [5]: 8%
Population Tubulin-Different-Phenotype (%) [5]: 6% and 12%
Total Cell Count [5]: 799 and 566
Population Apoptotic (%) [6]: 33% and 36%
Population Fragmented Nuclei (%) [6]: 10% and 14%
Population Healthy Nuclei (%) [6]: 79% and 78%
Population Hoechst High Intensity Objects (%) [6]: 4%
Population Membrane Permeable-Phenotype (%) [6]: 1% and 0%
Population Mitochondria Different-Phenotype (%) [6]: 24% and 33%
Population Mitotic Cells (%) [6]: 66% and 63%
Population Normal (%) [6]: 95%
Population Pyknosed Nuclei (%) [6]: 9% and 6%
Population Tubulin-Different-Phenotype (%) [6]: 17% and 16%
Total Cell Count [6]: 752 and 630

C[C@H](C[C@H](N)C(=O)O)C(=O)O [2S,4R-4-METHYLGLUTAMATE]
Population Apoptotic (%) [1]: 6.61% and 13.76%
Population Fragmented Nuclei (%) [1]: 2.69% and 5.93%
Population Hoechst High Intensity Objects (%) [1]: 0.59% and 0.74%
Population Membrane Permeable-Phenotype (%) [1]: 0% and 5.56%
Population Mitochondria Different-Phenotype (%) [1]: 31.22% and 27.78%
Population Mitotic Cells (%) [1]: 93.39% and 86.24%
Population Normal (%) [1]: 99.41% and 99.26%
Population Pyknosed Nuclei (%) [1]: 36.12% and 80.74%
Total Cell Count [1]: 337 and 136
Population Apoptotic (%) [2]: 7.2% and 16.44%
Population Fragmented Nuclei (%) [2]: 3.38% and 3.49%
Population Hoechst High Intensity Objects (%) [2]: 0%
Population Membrane Permeable-Phenotype (%) [2]: 0%
Population Mitochondria Different-Phenotype (%) [2]: 31.06% and 20%
Population Mitotic Cells (%) [2]: 92.8% and 83.56%
Population Normal (%) [2]: 100%
Population Pyknosed Nuclei (%) [2]: 42.23% and 84.88%
Population Tubulin-Different-Phenotype (%) [2]: 3.73% and 10%
Total Cell Count [2]: 296 and 172
Population Apoptotic (%) [3]: 6.4% and 17.39%
Population Fragmented Nuclei (%) [3]: 1.63% and 2.47%
Population Healthy Nuclei (%) [3]: 75.77% and 26.54%
Population Hoechst High Intensity Objects (%) [3]: 0.36% and 0%
Population Membrane Permeable-Phenotype (%) [3]: 1.67% and 0%
Population Mitochondria Different-Phenotype (%) [3]: 13.13% and 13.95%
Population Mitotic Cells (%) [3]: 93.6% and 82.61%
Population Normal (%) [3]: 99.64% and 100%
Population Tubulin-Different-Phenotype (%) [3]: 10.5% and 2.33%
Population Apoptotic (%) [4]: 10.99% and 23.73%
Population Fragmented Nuclei (%) [4]: 1.21% and 2.99%
Population Healthy Nuclei (%) [4]: 80.4% and 38.31%
Population Hoechst High Intensity Objects (%) [4]: 0%
Population Membrane Permeable-Phenotype (%) [4]: 0.5% and 0%
Population Mitochondria Different-Phenotype (%) [4]: 14.57% and 6.49%
Population Mitotic Cells (%) [4]: 89.01% and 76.27%
Population Normal (%) [4]: 100%
Population Tubulin-Different-Phenotype (%) [4]: 7.29% and 2.6%
Total Cell Count [4]: 495 and 201
Population Fragmented Nuclei (%) [5]: 3.3% and 2.56%
Population Healthy Nuclei (%) [5]: 86.59% and 58.46%
Population Hoechst High Intensity Objects (%) [5]: 0% and 2.5%
Population Membrane Permeable-Phenotype (%) [5]: 4.15% and 2.63%
Population Mitochondria Different-Phenotype (%) [5]: 11.93% and 28.95%
Population Mitotic Cells (%) [5]: 93.48% and 76.32%
Population Normal (%) [5]: 100% and 97.5%
Population Apoptotic (%) [6]: 11.21% and 22.54%
Population Fragmented Nuclei (%) [6]: 1.13% and 2.5%
Population Healthy Nuclei (%) [6]: 90.25% and 75.31%
Population Hoechst High Intensity Objects (%) [6]: 0% and 0.93%
Population Membrane Permeable-Phenotype (%) [6]: 3.93% and 1.24%
Population Mitochondria Different-Phenotype (%) [6]: 12.14% and 16.6%
Population Mitotic Cells (%) [6]: 88.79% and 77.46%
Population Normal (%) [6]: 100% and 99.07%
Population Pyknosed Nuclei (%) [6]: 8.62% and 22.19%
